In the library only some 4.5% were active in any assay of this set; here they are far more common.
AHR act: activators of human aryl hydrocarbon receptor | P35869 | AHR-responsive luciferase reporter cells, luminescence | activation, % at 5 µM | 2.5% of 320,000 active; in the data active = activation above about 47%
PERK inhibitor: human PERK inhibition, primary cell-based screen; Q9NZJ5; CHO PERK-DD fusion, SEAP luminescence translation reporter; 0.17% of 220,000 active; inhibition, % at 5.6 µM; AID 1416;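 active = inhibition above the mean inhibition of all tested compounds plus 3 SD, set separately per screening campaign, cut at about 2.9% in these data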;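 note: PERK kinase domain activated by AP20187 dimerizer at 100 nM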
Target sequence (Q9NZJ5 whole entry, looked up, the tested form may be a part): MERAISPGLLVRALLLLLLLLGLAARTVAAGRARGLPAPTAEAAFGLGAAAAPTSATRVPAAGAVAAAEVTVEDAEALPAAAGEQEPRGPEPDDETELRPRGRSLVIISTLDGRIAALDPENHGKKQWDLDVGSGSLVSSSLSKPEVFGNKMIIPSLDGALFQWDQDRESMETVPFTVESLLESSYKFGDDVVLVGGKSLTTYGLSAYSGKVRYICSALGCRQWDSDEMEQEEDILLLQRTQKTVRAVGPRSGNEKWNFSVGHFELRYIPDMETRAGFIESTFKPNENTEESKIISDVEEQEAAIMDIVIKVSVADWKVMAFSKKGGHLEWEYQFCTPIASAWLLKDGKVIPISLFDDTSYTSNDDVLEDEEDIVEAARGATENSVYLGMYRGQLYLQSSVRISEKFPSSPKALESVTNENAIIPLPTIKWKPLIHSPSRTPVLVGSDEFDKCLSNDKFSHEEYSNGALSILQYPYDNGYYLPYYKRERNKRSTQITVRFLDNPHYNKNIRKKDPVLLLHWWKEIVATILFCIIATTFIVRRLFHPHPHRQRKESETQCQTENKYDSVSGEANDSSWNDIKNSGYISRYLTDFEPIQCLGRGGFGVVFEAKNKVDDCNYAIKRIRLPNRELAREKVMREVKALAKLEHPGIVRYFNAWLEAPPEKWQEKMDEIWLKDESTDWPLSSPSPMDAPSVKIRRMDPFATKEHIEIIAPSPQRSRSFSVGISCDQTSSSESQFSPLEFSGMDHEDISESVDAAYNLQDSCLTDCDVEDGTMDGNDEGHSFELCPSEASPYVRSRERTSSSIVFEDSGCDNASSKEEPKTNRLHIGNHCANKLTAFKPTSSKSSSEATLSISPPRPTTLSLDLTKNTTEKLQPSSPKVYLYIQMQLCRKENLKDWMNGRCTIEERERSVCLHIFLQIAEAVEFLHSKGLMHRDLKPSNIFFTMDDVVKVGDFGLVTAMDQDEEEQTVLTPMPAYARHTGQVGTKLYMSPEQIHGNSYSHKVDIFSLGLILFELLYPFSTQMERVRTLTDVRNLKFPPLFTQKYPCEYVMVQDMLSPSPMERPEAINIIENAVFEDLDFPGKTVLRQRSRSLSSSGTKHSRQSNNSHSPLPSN
STAT1 act: STAT1 signaling activation; NIH 3T3 STAT1-luciferase reporter, IFN-gamma, luminescence; 100% = IFN-gamma alone, no compound; activation (% of control), % at 5.5 µM; 2.6% of 200,000 active;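 active = activation above the screen-wide mean activation plus 3 SD, cut at about 130% in these data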
NF-kB neuron act: NF-kB expression increase, human neuronal cells; NF-kB reporter expression; hits give high values; fold change at 12.5 µM; 1.6% of 190,000 active; AID 1239; in the data active = fold change above about 3.3
Mdm2 ligase inh: inhibitors of human Mdm2 E3 ubiquitin ligase; signal enhancement, % at 5 µM; Q00987; 0.11% of 210,000 active; cell-based MDM2 ubiquitination luciferase reporter, 2 h; 0 = plate control, 100 = twice control, blank-subtracted;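 active = signal enhancement of 30% or more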;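 note: luminescence tracks abundance of the self-degrading MDM2-luciferase fusion protein; higher signal means inhibition of MDM2 E3 ligase activity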
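System: stable MDM2–luciferase fusion reporter cells / Input: 2000 cells seeded into each well / Schedule: 4 h settle plus 2 h compound, 37 °C / Compound: single-point 5 µM / Buffer or medium: cells held in DMEM / Benchmarks: control and blank well means / Evaluation: percent signal gain over controls, blank-subtracted / Measured by: luciferase luminescence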
APP 5'UTR act: activates APP 5'UTR luciferase reporter. SH-SY5Y APP 5'UTR luciferase reporter, luminescence; zero percent = DMSO vehicle wells. activation, % at 2 µM. 1% of 190,000 active. AID 1276;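 active = activation above a set limit, based on mean plus 3 SD of controls, cut at about 140% in these data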
Numbers stand for hits; - = inactive; . = not tested or not shown.

SMILES	AHR act	PERK inhibitor	STAT1 act	NF-kB neuron act	Mdm2 ligase inh	APP 5'UTR act
c1ccc(OCCOc2ncnc3ccccc23)cc1	-	-	133	-	-	-
N#C/C(=C\c1ccc(-c2cccc([N+](=O)[O-])c2)o1)C(=O)Nc1nc(-c2cccs2)cs1	78.5	-	.	.	.	.
O=C(Nc1ccc2c(c1)C(=O)NC2=O)c1ccccc1	-	.	.	.	.	.
CCN(CC)C(=O)CN1CCN(Cc2ccc3c(c2)OCO3)CC1	-	.	.	.	.	.
COc1ccc(C(=O)C2CCCN(C(=O)c3cccs3)C2)cc1F (stereo unspecified)	-	-	-	-	-	-
N#Cc1ccccc1OCCN1C(=O)c2ccccc2C1=O	-	-	-	-	-	-
CC(=O)C(Cc1ccccc1)NC(=O)COC(=O)c1cccc(C)c1[N+](=O)[O-] (stereo unspecified)	-	.	.	.	.	.
O=C(Nc1nnc(-c2cccnc2)s1)c1cccs1	-	-	.	.	.	.
N/C(=N\OC(=O)c1cccc(Br)c1)c1ccc(Br)cc1	-	-	-	-	-	-
Cc1nc2ccc(NC(=O)Cc3ccc(Br)cc3)cc2s1	-	-	.	.	.	.
O=C(N/N=C\c1cccs1)c1sccc1-n1cccc1	66.5	-	-	-	-	-
Cc1ccnc(N2C(=O)c3ccccc3C2Nc2cccc(C)c2C)c1 (stereo unspecified)	-	-	-	-	-	-
N#C/C(=C\c1ccccc1[N+](=O)[O-])c1nc(C2CC2)cs1	105.6	-	-	-	-	-
O=C(O)c1cccc(N/N=C/c2cc(Br)cc(Br)c2O)c1	-	-	130.8	-	-	-
COc1ccc(OC)c(CNC(=O)COc2cc(=O)n(C)c3ccccc23)c1	57.0	-	-	.	.	-
CC1Oc2ccccc2OC1(O)c1ccc2ccccc2n1 (stereo unspecified)	51.4	-	-	-	-	-
O=C(CNc1cccc2ccccc12)c1ccc([N+](=O)[O-])cc1	-	-	-	-	-	-
CC(C)(C)c1ccc(C(=O)N2CCC(NC(=O)c3ccccc3)CC2)cc1	-	.	.	.	.	.
C/C(=C\c1ccccc1)C(=O)Nc1ccc(S(=O)(=O)Nc2ncccn2)cc1	-	-	-	-	-	-
Cc1nc2ccc(NC(=O)c3ccc(Br)o3)cc2s1	-	-	145.3	3.44	-	-
O=C(NCCC(=O)N1CCC2(CC1)NCCc1[nH]cnc12)c1cccc(Cl)c1	-	.	.	.	.	.
CS(=O)(=O)c1ccccc1-c1nc(-c2ccc(C(F)(F)F)cc2)no1	-	-	-	-	-	-
COCC(C)NC(=O)c1cc(-c2ccc(O)cc2)on1 (stereo unspecified)	-	-	-	-	-	-
Nc1ccccc1Oc1ncc(C(F)(F)F)cc1Cl	-	2.9	-	-	-	-
COc1ccc(NC(=S)N(CCc2c(C)[nH]c3ccc(C)cc23)Cc2cccs2)cc1	64	-	-	-	.	-
SMILES	AHR act	PERK inhibitor	STAT1 act	NF-kB neuron act	Mdm2 ligase inh	APP 5'UTR act
CC(=O)c1sc(NC(=O)CSCc2c(C)noc2C)nc1-c1ccccc1	-	.	.	.	.	.
COc1ccc(-n2nc(C(=O)NCC3CCCO3)c3ccccc3c2=O)cc1 (stereo unspecified)	-	.	.	.	.	.
CN(C)C(=O)c1nc2ccccc2s1	-	-	-	-	-	-
N/C(=N\OC(=O)/C=C/c1ccccc1Cl)c1ccncc1	-	-	-	3.8	-	235
Cc1ccc(S(=O)(=O)Cn2nnnc2C(CC(C)C)N2CCN(C3CCCC3)CC2)cc1 (stereo unspecified)	-	.	.	.	.	.
CCc1nnc(NC(=O)c2ccc(C)o2)s1	-	.	.	.	.	.
COc1ccc(C(=O)NC(=O)Nc2cc(C)ccn2)cc1	-	-	-	-	-	159.3
NC(=O)c1cc(Br)cc(C2CCCCC2)c1O	-	-	.	.	-	.
NNC(=O)c1cc2c(ccc3ccccc32)o1	-	-	-	-	-	-
COc1ccc(S(=O)(=O)N2CCCC(C(=O)NCc3ccc4c(c3)OCO4)C2)cc1 (stereo unspecified)	-	-	.	.	-	.
Cc1nc(NC(=S)NC(=O)c2cccs2)ccc1Br	71.5	-	-	-	-	-
Cn1ncc(Cl)c1C(=O)NCc1ccc2c(c1)OCO2	49	.	.	.	.	.
O=C(Nc1cccc(F)c1)Nc1cnccn1	-	.	.	.	.	.
O=C1CC(c2ccc3c(c2)OCO3)Sc2nc3ccccc3n21 (stereo unspecified)	-	-	-	-	-	-
CSCCC(NC(=O)c1ccccc1Br)C(=O)NNC(=O)c1ccco1 (stereo unspecified)	-	.	.	.	.	.
N#C/C(=N\Nc1ccccc1[N+](=O)[O-])C(=N)N1CCCCC1	-	-	135.8	5.64	-	175.7
Clc1ccc(Nc2ncnc3ccc(Br)cc23)cc1	67	-	-	-	-	-
O=C(Cc1nnc(NC(=O)Nc2ccc(F)cc2)s1)NCc1ccccc1	-	-	.	.	-	.
N#CC(c1ccc(Cl)cc1)(c1ncc(C(F)(F)F)cc1Cl)N1CCOCC1 (stereo unspecified)	-	-	-	-	-	-
COc1ccccc1CCC(=O)N(C)CC(=O)Nc1ccc(F)cc1	-	.	.	.	.	.
CC(C)C(=O)Nc1ccc2oc(-c3cc(F)c(F)cc3Cl)nc2c1	-	-	-	-	.	-
Cc1cc(C)nc(NC(=O)c2cc3ccccc3o2)n1	-	-	-	-	-	-
Cc1nc2ccc(Nc3ccncc3)cc2s1	-	-	-	-	-	-
Nc1ccc2oc(-c3cccc4ccccc34)nc2c1	53	-	-	-	-	-
CCOC(=O)c1c(C)oc2cc(Br)c(OC(=O)N3CCOCC3)cc12	52.3	-	-	-	-	-
SMILES	AHR act	PERK inhibitor	STAT1 act	NF-kB neuron act	Mdm2 ligase inh	APP 5'UTR act
Cc1occc1C(=O)NNC(=S)Nc1ccccc1C(F)(F)F	-	-	133	-	-	-
CCCCNc1c(-c2ccc(-c3cccc(Cl)c3)cc2)nc2ccccn12	56	.	.	.	.	.
CN(C)c1ccc(/C=N/NC(=O)c2ccnn2C)cc1	-	-	-	4.4	-	-
CC(OC(=O)c1ccco1)C(=O)Nc1ccc(C(F)(F)F)cc1 (stereo unspecified)	-	.	.	.	.	.
Cc1nc2scc(C)n2c(=O)c1S(=O)(=O)Nc1ccc(OC(F)(F)F)cc1	-	.	.	.	.	.
NC(=NCc1ccccc1)NC(=O)c1nc(Cl)c(N)nc1N	69.2	.	.	.	.	.
CC1(C)Cc2ccccc2C(NNC(=O)c2ccc(Br)o2)=N1	-	.	.	.	.	.
COC(=O)N/N=C(/c1ccccc1)C1CCCCC1	-	-	-	5.6	-	-
O=C1CC(c2ccco2)CC(O)=C1C=Nc1cc(Cl)ccc1O (stereo unspecified)	-	-	-	3.4	-	-
Cc1ccc(OCCSc2nc(N)cc(N)n2)cc1	-	-	137.5	-	-	-
O=C(COc1ccc(C(=O)c2ccccc2)cc1)NCC1CCCCC1	-	-	-	-	-	-
CCc1ccc(NC(=S)NNC(=O)c2ccccc2OC(F)F)cc1	49	-	-	-	-	-
O=C(Nc1ccc(Br)cn1)c1cccc2ccccc12	70.0	.	.	.	.	.
CN(C)c1ccc(/C=N/Nc2cccc(C(=O)O)c2)cc1	-	.	.	.	.	.
CCc1ccc(C(=O)NNC(=O)C2CC(=O)N(Cc3ccccc3)C2)cc1 (stereo unspecified)	-	.	.	.	.	.
Cc1ccc(/C=C2\OC(=O)c3ccccc32)cc1	-	-	146	5.7	-	-
Nc1ccc(C#Cc2ccc3sc4ccccc4c(=O)c3c2)cc1	-	.	.	.	.	.
N#C/C(=N\Nc1ccccc1)C(=N)N1CCCCC1	-	-	129.2	4.47	-	-

Screening data from PubChem BioAssay.
